Source: ChEMBL document CHEMBL3580554, “Design, synthesis, and anticonvulsant activity of new hybrid compounds derived from 2-(2,5-dioxopyrrolidin-1-yl)propanamides and 2-(2,5-dioxopyrrolidin-1-yl)butanamides” (J Med Chem, 2015)

Assays:
[1] = system: Mus musculus; experiment: Anticonvulsant activity in Swiss mouse assessed as protection against seizures at 300 mg/kg, ip dosed 0.5 hrs before initiation of maximal electroconvulsions by maximal electroshock test; format: functional
Procedure, shortened: (§1)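 Mice were dosed i.p. at a fixed 300 or 100 mg/kg (6 Hz: 100 mg/kg only). Protection was then scored against MES, sc PTZ or 6 Hz seizures at pretreatment times of 0.25, 0.5, 1 and 2 h. Groups were four mice, scored as number protected / number tested. This also gives the time course and time of peak effect.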

[2] = system: Mus musculus; experiment: Anticonvulsant activity in Swiss mouse assessed as protection against seizures at 100 mg/kg, ip dosed 0.25 hrs before initiation of maximal electroconvulsions by maximal electroshock test; format: functional; procedure, shortened: as §1
[3] = system: Mus musculus; experiment: Anticonvulsant activity in Swiss mouse assessed as protection against seizures at 300 mg/kg, ip dosed 1 hr before initiation of maximal electroconvulsions by maximal electroshock test; format: functional; procedure, shortened: as §1
[4] = system: Mus musculus; experiment: Anticonvulsant activity in Swiss mouse assessed as protection against seizures at 300 mg/kg, ip dosed 0.25 hrs before initiation of maximal electroconvulsions by maximal electroshock test; format: functional; procedure, shortened: as §1
[5] = system: Mus musculus; experiment: Anticonvulsant activity in Swiss mouse assessed as protection against seizures at 100 mg/kg, ip dosed 0.5 hrs before initiation of maximal electroconvulsions by maximal electroshock test; format: functional; procedure, shortened: as §1
[6] = system: Mus musculus; experiment: Anticonvulsant activity in Swiss mouse assessed as protection against seizures at 100 mg/kg, ip dosed 2 hrs before initiation of maximal electroconvulsions by maximal electroshock test; format: functional; procedure, shortened: as §1
[7] = system: Mus musculus; experiment: Anticonvulsant activity in Swiss mouse assessed as protection against seizures at 300 mg/kg, ip dosed 2 hrs before initiation of maximal electroconvulsions by maximal electroshock test; format: functional; procedure, shortened: as §1
[8] = system: Mus musculus; experiment: Anticonvulsant activity in ip dosed Swiss mouse assessed as protection against seizures measured at 0.25 hrs of time to peak effect by maximal electroshock test; format: functional
Procedure, shortened: (§2)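 Median effective doses (ED50, mg/kg) were determined i.p. in mice at the time of peak effect in the MES, sc PTZ or 6 Hz tests. Only compounds giving at least 50% protection at 100 mg/kg in that test were taken forward.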

[9] = system: Mus musculus; experiment: Anticonvulsant activity in Swiss mouse assessed as protection against seizures at 100 mg/kg, ip dosed 1 hr before initiation of maximal electroconvulsions by maximal electroshock test; format: functional; procedure, shortened: as §1
[10] = system: Mus musculus; experiment: Anticonvulsant activity in ip dosed Swiss mouse assessed as protection against seizures measured at 0.5 hrs of time to peak effect by maximal electroshock test; format: functional; procedure, shortened: as §2
[11] = Toxicity in ip dosed Swiss mouse assessed as induction of motor performance impairment measured within 60 seconds measured at 0.5 hrs of time to peak effect by Chimney test; format: organism-based; conditions: in vivo
Procedure, shortened: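 Neurotoxicity was measured i.p. in mice by the chimney test for motor impairment. It was given as the median neurotoxic dose (TD50, mg/kg) at the time of peak effect.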

[12] = species on record: Mus musculus; experiment: Protective index, ratio of neurotoxic TD50 in Swiss mouse by Chimney test to anticonvulsant ED50 in Swiss mouse measured at 0.5 hrs of time to peak effect by 6 Hz test by 6 Hz psychomotor seizure test; format: functional
Procedure, shortened: (§3)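 Protective index was calculated as TD50 (chimney test, mouse, i.p.) divided by ED50 from the matching MES, sc PTZ or 6 Hz test, both taken at the time of peak effect.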

[13] = system: Mus musculus; experiment: Anticonvulsant activity in ip dosed Swiss mouse assessed as protection against seizures measured at 0.5 hrs of time to peak effect by subcutaneous pentylenetetrazole seizure test; format: functional; procedure, shortened: as §2
[14] = system: Mus musculus; experiment: Anticonvulsant activity in ip dosed Swiss mouse assessed as protection against seizures measured at 0.5 hrs of time to peak effect by 6 Hz test by 6 Hz psychomotor seizure test; format: functional; procedure, shortened: as §2
[15] = species on record: Mus musculus; experiment: Protective index, ratio of neurotoxic TD50 in Swiss mouse by Chimney test to anticonvulsant ED50 in Swiss mouse measured at 0.5 hrs of time to peak effect by maximal electroshock test; procedure, shortened: as §3

Structure (SMILES)	Activity [1] [%]	Activity [2] [%]	Activity [3] [%]	Activity [4] [%]	Activity [5] [%]	Activity [6] [%]	Activity [7] [%]	ED50 [8] [mg/kg]	Activity [9] [%]	ED50 [10] [mg/kg]	TD50 at 0.5 h [11] [mg/kg]	Ratio TD50/ED50 [12]	ED50 [13] [mg/kg]	ED50 [14] [mg/kg]	Ratio TD50/ED50 [15]
CC(C(=O)N1CCN(c2ccccc2)CC1)N1C(=O)CCC1=O (racemic)	50	50	50	100	0	0	0	164	0						
CC(C(=O)N1CCN(c2ccccc2Cl)CC1)N1C(=O)CCC1=O (racemic)	0		25	0			0								
CC(C(=O)N1CCN(c2ccc(Cl)cc2)CC1)N1C(=O)CCC1=O (racemic)	100	50	0	100	25	0	0		0						
CC(C(=O)N1CCN(c2ccccc2F)CC1)N1C(=O)CCC1=O (racemic)	50	75	50	100	0	0	25	151	0						
CC(C(=O)N1CCN(c2cccc(F)c2)CC1)N1C(=O)CCC1=O (racemic)	50	75	75	100	0	0	100	137	0						
CC(C(=O)N1CCN(c2ccc(F)cc2)CC1)N1C(=O)CCC1=O (racemic)	50	75	25	100	0	0	50	130	0						
CC(C(=O)N1CCN(c2ccc(C(F)(F)F)cc2)CC1)N1C(=O)CCC1=O (racemic)	25		0	25			0								
Cc1cccc(N2CCN(C(=O)C(C)N3C(=O)CCC3=O)CC2)c1 (racemic)	50	0	0	100	0	0	0		0						
COc1cccc(N2CCN(C(=O)C(C)N3C(=O)CCC3=O)CC2)c1 (racemic)	50	25	0	75	0	0	0		0						
CC(C(=O)N1CCOCC1)N1C(=O)CCC1=O (racemic)	0		0	0			0								
CCC(C(=O)N1CCN(c2ccccc2)CC1)N1C(=O)CCC1=O (racemic)	75	25	75	75	25	0	25	149	0						
CCC(C(=O)N1CCN(c2ccccc2Cl)CC1)N1C(=O)CCC1=O (racemic)	25		50	50			0								
CCC(C(=O)N1CCN(c2cccc(Cl)c2)CC1)N1C(=O)CCC1=O (racemic)	50	50	100	75	50	0	25		0	138					
CCC(C(=O)N1CCN(c2ccc(Cl)cc2)CC1)N1C(=O)CCC1=O (racemic)	0		25	0			25								
CCC(C(=O)N1CCN(c2ccccc2F)CC1)N1C(=O)CCC1=O (racemic)	100	0	50	100	0	0	0		0						
CCC(C(=O)N1CCN(c2cccc(F)c2)CC1)N1C(=O)CCC1=O (racemic)	100	0	75	75	0	0	0		0						
CCC(C(=O)N1CCN(c2ccc(F)cc2)CC1)N1C(=O)CCC1=O (racemic)	25		25	0			0								
CCC(C(=O)N1CCN(c2ccccc2C(F)(F)F)CC1)N1C(=O)CCC1=O (racemic)	25		0	25			0								
CCC(C(=O)N1CCN(c2ccc(C(F)(F)F)cc2)CC1)N1C(=O)CCC1=O (racemic)	0		0	25			0								
CCC(C(=O)N1CCN(c2cccc(C)c2)CC1)N1C(=O)CCC1=O (racemic)	100	50	75	100	0	0	0		0						
CCC(C(=O)N1CCN(c2cccc(OC)c2)CC1)N1C(=O)CCC1=O (racemic)	0		0	25			0								
CCC(C(=O)N1CCOCC1)N1C(=O)CCC1=O (racemic)	0		0	0			0								
COC[C@@H](NC(C)=O)C(=O)NCc1ccccc1 [LACOSAMIDE]										9.4	33.7	5.26	> 500	6.4	3.6
CCCC(CCC)C(=O)O [VALPROIC ACID]														130	
